Source: ChEMBL document CHEMBL1124103, “Potential antitumor agents. 56. "Minimal" DNA-intercalating ligands as antitumor drugs: phenylquinoline-8-carboxamides” (J Med Chem, 1988)
Where “and” joins values, the source holds several entries; their conditions need not be identical. Identical values can stand only once.

Columns and labels:
[1] = system: L1210; assay: Compound concentration that reduces cell growth of L1210 leukemia cultures to 50% of controls after 70h.; format: functional, cell-based; conditions: Mus musculus, L1210, 70 h
[2] = organism: Mus musculus; assay: Percentage increase in lifespan of treated animals(at the optimal dose) compared to controls. Average lifespan of control animals was 11 days (P388).; format: functional
[3] = system: Nucleic Acid; assay: Displacement of ethidium from poly(dA/T) or poly(dG/C)-DNA; format: nucleic-acid assay
Method in brief: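 Association constants (M⁻¹) for binding to poly[d(AT)] and poly[d(GC)] measured by ethidium displacement, assuming ligand and ethidium compete for intercalation sites; reported as log K.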

[4] = system: Mus musculus; assay: Optimal dose administered intraperitoneally on days 1,5 and 9 after intraperitoneal inoculation of P388 leukemia cells.; format: functional
[5] = Ionization constant of chromophore measured by UV spectroscopy in 20% dimethylformamide.; format: physicochemical
Method in brief: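 Chromophore pKa measured by UV spectroscopy in 20% dimethylformamide.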

[6] = system: Mus musculus; assay: Optimal dose administered intraperitoneally on days 5,9 and 13 after intravenous inoculation of lewis lung carcinoma cells.; format: functional
[7] = organism: Mus musculus; assay: Percentage increase in lifespan of treated animals(at the optimal dose) compared to controls. Average lifespan of control animals was 17 days (Lewis lung carcinoma cells).; format: functional
[8] = system: Mus musculus; assay: Percentage increase in lifespan of treated animals(at 100 mg/kg optimal dose) compared to controls. Average lifespan of control animals was 17 days (Lewis lung carcinoma cells).

SMILES | IC50 [1] [nM] | ILS max [2] [%] | Log K [3] | OD [4] [mg/kg] | pKa [5] | OD [6] [mg/kg] | ILSmax [7] | ILSmax [2] | ILS max [7] [%] | ILS max [8] [%]
CN(C)CCNC(=O)c1cccc2cccnc12 | > 25000 | <20 | 5.12 and 5.17 | 100 |  |  |  |  |  | 
CN(C)CCNC(=O)c1ccc(-c2ccccc2)c2cccnc12 | 13700 | <20 | 4.74 and 4.79 | 100 | 3.13 |  |  |  |  | 
CN(C)CCNC(=O)c1cccc2cc3ccccc3nc12 |  | 91 |  | 66 |  | 100 |  |  |  | 
CN(C)CCNC(=O)c1cc(-c2ccccc2)cc2cccnc12 | 910 |  | 6.12 and 5.96 | 65 | 2.93 | 100 | 31 | 29 |  | 
CN(C)CCNC(=O)c1cccc2cc(-c3ccccc3)cnc12 | 2600 | 27 | 5.68 and 5.7 | 100 | 2.58 | 100 |  |  | <40 | 
CN(C)CCNC(=O)c1cccc2ccc(-c3ccccc3)nc12 | 1300 | 91 | 5.97 and 5.92 | 100 | 2.75 | 100 |  |  |  | 70
CN(C)CCNC(=O)c1cccc2c(-c3ccccc3)ccnc12 | 14700 | <20 | 4.73 and 4.77 | 150 | 3.04 |  |  |  |  | 
